Compounds with a hit are over-represented: about 0.85% of the library has one in this group of screens.
AP ELISA ortho – orthogonal test for alternative complement pathway inhibitors. Human serum alternative complement pathway, LPS-coated ELISA, C3 deposition; tested in compound mixtures. inhibition, % at 5 µM. 0.08% of 62,000 active;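 active = inhibition above 30% in each of the two pooled mixtures holding the compound, so the lower value exceeds 30%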;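 note: 0% = serum in Mg-EGTA without compound and 100% = EDTA serum blank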
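Medium: diluted human serum in Mg2+-EGTA GVB++. Assay system: human serum complement alternative pathway, C3 deposition onto LPS. Also added: Plate-bound LPS. Technique: Anti-C3 ELISA, OD 450 nm. Measure: percent inhibition. Incubation: 1 h at 37 °C. Dosing: 5 µM each compound, pools of ten, 50 µM per pool.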
Cathepsin G inh – cathepsin G (human) inhibition; P08311; purified enzyme, AMC-tetrapeptide fluorescence, pooled mixtures; inhibition, % at 5 µM (by protocol); 0.2% of 62,000 active; AID 581;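 active = inhibition above 20% in each of the two mixture wells holding the compound; inactive = inhibition of 20% or less in either well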;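 note: 0% = enzyme control without mixture and 100% = blank lacking enzyme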
FXIIa inh mix – inhibitors of human coagulation factor XIIa, pooled mixtures; purified FXIIa, fluorogenic substrate; inhibition, % at 5 µM; 0.2% of 62,000 active; P00748;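 note: 0% = enzyme without compound and 100% = no enzyme blank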
C1s inh – human complement C1s inhibition. P09871. purified C1s, fluorogenic AMC substrate, pooled mixtures. mean inhibition % of two 10-compound mixtures (hits give high values), % at 5 µM (by protocol). 0.16% of 62,000 active. AID 538;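 active = inhibition above 20% in each of the two 10-compound mixture wells holding the compound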;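 note: 0% = enzyme wells lacking compound mixture and 100% = no-enzyme blank wells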
WNV NS2B-NS3 inh – WNV NS2B-NS3 proteinase inhibition; WNV NS2B-NS3 protease, fluorogenic substrate Ex360/Em465; hits give low values; 0.18% of 65,000 active; P06935; AID 577; z-score (test concentration not listed); in the data active = z-score below about -3
Target sequence (P06935 1371-1501 limits assumed): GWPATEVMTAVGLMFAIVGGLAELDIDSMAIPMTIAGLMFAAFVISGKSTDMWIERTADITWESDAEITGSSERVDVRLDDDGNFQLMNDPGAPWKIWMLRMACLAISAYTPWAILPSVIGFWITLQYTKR
Target sequence (P06935 1502-1679 limits assumed): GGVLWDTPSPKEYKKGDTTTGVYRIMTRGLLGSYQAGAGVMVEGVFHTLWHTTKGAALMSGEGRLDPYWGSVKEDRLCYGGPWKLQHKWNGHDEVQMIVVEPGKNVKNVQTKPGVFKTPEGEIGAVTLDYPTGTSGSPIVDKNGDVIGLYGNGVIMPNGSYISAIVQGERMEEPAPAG
FXIa mix inh – inhibitors of human coagulation factor XIa, pooled mixtures; purified FXIa, fluorogenic substrate; P03951; 0.19% of 62,000 active; inhibition, % at 5 µM;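 note: each value is inhibition by a whole ten-compound pool holding the compound; 0% = enzyme with no mixture and 100% = wells lacking enzyme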
The depositor's hits bear a star; nt = no result shown. Cut-off read from the data, not from the text of the source, unless noted: active = inhibition above about 20% (passing the limit was not always enough); inactive = the rest.

SMILES | AP ELISA ortho | Cathepsin G inh | FXIIa inh mix | C1s inh | WNV NS2B-NS3 inh | FXIa mix inh
CC1Oc2ccccc2N(CC(=O)Nc2ccc3c(c2)OCCO3)C1=O (stereo not given) | 2 | 9 | 4 | 13 | 0.16 | 21*
O=C(O)CC(C(=O)OC1CCCCC1)N1CCOCC1 (stereo not given) | 6 | 6 | 9 | -27 | -0.56 | 4
COc1c(Cl)cc(Cl)cc1/C=N/n1cnnc1 | 8 | 5 | 3 | -21 | -0.42 | -1
CCOC(=O)c1[nH]c2ccccc2c1NC(=O)CC | 27 | -1 | 12 | 1 | -4* | 9
CCOc1ccc(-n2c(SCC)nc3c(c2=O)SCC3)cc1 | 62 | 26 | -17 | 35 | -0.31 | 27
O=C(COc1ccc(Cl)cc1)OCC(=O)N1CCCCCC1 | -1 | -2 | 0 | 0 | 0.59 | 27*
O=C(NC1CC2CCC1C2)C1CCN(S(=O)(=O)c2ccc(-c3nn[nH]n3)cc2)CC1 (stereo not given) | 31* | 6 | 3 | 0 | -1.2 | 0
O=C(c1noc2c1CCc1ccccc1-2)N1CCCc2ccccc21 | 4 | 39* | -20 | -32 | -0.42 | 9
O=C(CC1Nc2ccccc2NC1=O)NC1CCCCC1 (stereo not given) | 6 | 1 | 3 | 6 | -0.51 | -1
COc1cccc(CNC(=O)C2CCN(S(=O)(=O)c3ccc4c(c3)CCC(=O)N4)CC2)c1 | 2 | 10 | 5 | 6 | -3.3* | 9
O=C(c1noc2c1CCc1ccccc1-2)N1CCc2ccccc2C1 | 11 | 30* | -13 | 1 | 0.1 | 4
CCCCOCCCNC(=O)N[C@@H](CC(C)C)C(=O)O | 16 | 6 | 8 | -37 | -3.7* | -7
Cc1ccc(S(=O)(=O)N2CCN(c3nc(C)c4c(c3C#N)CC(C)(C)OC4)CC2)cc1 | nt | nt | nt | nt | 0.1 | nt
CSc1nnc(Cc2cc(=O)[nH]c(=O)[nH]2)n1-c1cccc(C)c1 | 10 | 8 | -4 | 1 | -0.15 | 3
Cc1ccccc1Cn1nc(C)c(NC(=O)c2noc3c2CCc2ccccc2-3)c1C | 10 | 72* | -3 | 6 | -0.2 | 17
O=C(NCCCn1ccnc1)c1noc2c1CCc1ccccc1-2 | 6 | 95* | 5 | 17 | -0.59 | 19
Cc1ccc(N2CC(C(=O)Oc3cccc(N4C(=O)CCC4=O)c3)CC2=O)cc1 (stereo not given) | 19 | 2 | 4 | 2 | -1.5 | 9
CC1(C)NC(=O)N(CC(O)COC2CCCCC2)C1=O (stereo not given) | -19 | -4 | 20* | -2 | 0.65 | 3
COc1ccc(CNC(=O)C2CCN(S(=O)(=O)c3ccc(-c4nn[nH]n4)cc3)CC2)cc1 | 28 | 9 | 11 | 9 | -0.81 | 3
COc1cc(C)nc(NCc2ccccc2)n1 | 8 | 11 | 8 | -6 | -1.5 | 5
CCOC(=O)CN1C(=O)C(CC)Oc2ccc(Cl)cc21 (stereo not given) | 1 | 6 | 9 | 6 | 0.5 | 2
CCOC(=O)C1=C(N)c2ccccc2CC1C(C)C (stereo not given) | 3 | 13 | 4 | -1 | 0.14 | 12
Cc1oc(-c2ccccc2F)nc1CS(=O)CC(=O)NCc1cccs1 (stereo not given) | 40* | 36 | -3 | 12 | -0.75 | 8
CCCSc1nc(N)cc(=O)[nH]1 | 15 | 8 | -19 | 4 | -0.59 | 0
c1ccc(CCn2nnnc2CN2CCc3ccccc32)cc1 | -8 | 10 | -18 | 14 | -1.1 | 2
CC(=O)Nc1nc(-c2cccs2)cs1 | 15 | -9 | -18 | -127 | -0.4 | -9
O=C1c2ccccc2C(=O)N1c1nc(-c2cccs2)cs1 | 7 | 15 | 20* | 13 | 0.37 | 2
O=C(NCc1ccccn1)C1CCN(S(=O)(=O)N2CCCC2)CC1 | 5 | 3 | -1 | -4 | -0.21 | 27*
CCN1C(=O)CC(N2CCC(Nc3ccc(OC)cc3)CC2)C1=O (stereo not given) | 2 | 8 | 2 | 13 | -0.27 | 21*

From PubChem BioAssay
